The source of these data is publication PMC6218153 (Journal of Alzheimer's Disease Reports, 2018).

Holding throughout (assay type): in vitro ADME
A short description of data set [1]: Metabolic stability in mouse plasma. The essentials: (§1)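 Test compound (100 μM stock in methanol) added to 1 μM final in plasma or brain homogenate (1:3 brain:PBS, w/v) and incubated at room temperature. Sampled at 15 and 30 min and 1, 2 and 4 h; time-zero samples pre-quenched with methanol. Proteins were methanol-precipitated; supernatant evaporated, reconstituted in 0.1% formic acid and analysed by LC/MS/MS. Duplicates per time point; results expressed as % of time 0.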

The nature of data set [2]: Metabolic stability in human plasma. Summed up:
as §1

Data set [3] in a line: Metabolic stability in human brain homogenate. The essentials: as §1

Where no end group is shown, it is not given here.

The half-life is the time in which the quantity being followed falls by half. High values mean slow loss, low ones fast loss. What is called amount remaining is the share of the starting amount still present when the sample was taken. Lower therefore signals more turnover. Consider DEEEDEEL [P8, DEEEDEEL], for which the half-life was over 4 h in data set [1]; over 2 h in data set [2]; 2 h in data set [3] (human brain homogenate, 1μM P8, room temperature). Further, the amount remaining at 2 h, 1 μM in data set [1] came to 100%; in data set [2], 63.1%; in data set [3] (human, brain homogenate), 51.4%.
